PolyA inhibitor: blocks polyadenylation in yeast reporter cells; S. cerevisiae SKY197-pL101 polyadenylation reporter, beta-gal luminescence; efflux-impaired pdr1/pdr3 knockout yeast; score 100 = 6 SD above DMSO; activity score, % at 12 µM; actives 0.02% (n = 300,000); AID 1875;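 active = lowest replicate activity score at least 50, where 100 means six control SD above control mean; inconclusive = lowest score under 50 but half or more replicates reach 50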;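 note: yeast exposed to compound for 9 h at 30 °C; higher score means more reporter readthrough which indicates perturbed polyadenylation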
AHR activator: activators of human aryl hydrocarbon receptor. AID 2796. activation, % at 5 µM. AHR-responsive luciferase reporter cells, luminescence. P35869. actives 2.5% (n = 320,000); in the data active = activation above about 47%;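 note: 0% = vehicle wells and 100% = reference agonist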
proCasp3 act: activators of human procaspase-3. P42574. recombinant procaspase-3 D3A, Ac-DEVD-pNA absorbance 405 nm. activation, % at 8.5 µM. actives 0.11% (n = 330,000);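 active = activation above the mean of all tested compounds plus 3 SD, cut at about 21% in these data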;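 note: 0% = DMSO alone and 100% = DMSO wells spiked with extra 5 µM PC-3 D3A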
Target sequence (P42574 whole entry D9A/D28A/D175A): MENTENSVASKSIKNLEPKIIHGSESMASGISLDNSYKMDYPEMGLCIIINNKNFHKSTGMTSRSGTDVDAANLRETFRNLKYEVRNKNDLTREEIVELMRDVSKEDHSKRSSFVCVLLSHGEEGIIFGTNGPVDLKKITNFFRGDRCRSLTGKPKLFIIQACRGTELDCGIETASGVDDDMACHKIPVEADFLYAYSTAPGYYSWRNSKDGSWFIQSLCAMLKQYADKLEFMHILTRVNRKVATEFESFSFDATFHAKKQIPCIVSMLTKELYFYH
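Assay system: Autoprocessing-dead procaspase-3 D3A mutant enzyme; also added: Ac-DEVD-pNA; doses: one concentration, 8.5 µM nominal, 0.8% DMSO; times: 1 h compound preincubation, 2 h substrate hydrolysis at 25 °C; technique: 405 nm absorbance of p-nitroaniline, reads at 0 and 120 min; measure: % activation between DMSO and enzyme-spiked controls; repeats: single replicate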
procasp7 counter: activates human procaspase-7, counter-screen for procaspase-3 activators. P55210. recombinant procaspase-7, Ac-DEVD-pNA absorbance 405 nm; D23A/D198A/D206A triple mutant, cannot self-cleave; scale: DMSO 0, 5 µM enzyme 100. activation, % at 8.5 µM. actives 0.093% (n = 330,000);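 active = percent activation above the screen-wide mean plus 3 SD, cut at about 25% in these data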
Target sequence (P55210 whole entry D23A/D198A/D206A): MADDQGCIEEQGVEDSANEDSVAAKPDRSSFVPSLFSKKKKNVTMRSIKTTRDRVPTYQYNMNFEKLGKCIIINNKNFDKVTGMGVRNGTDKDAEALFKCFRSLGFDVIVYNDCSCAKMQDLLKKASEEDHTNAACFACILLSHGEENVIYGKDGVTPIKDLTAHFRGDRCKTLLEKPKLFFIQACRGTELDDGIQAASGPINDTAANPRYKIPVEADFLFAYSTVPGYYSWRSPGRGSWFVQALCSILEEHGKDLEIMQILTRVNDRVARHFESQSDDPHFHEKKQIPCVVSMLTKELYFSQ
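Assay system: Uncleavable procaspase-7 mutant enzyme / Input: 2 µM procaspase-7 mutant as dispensed / Dosing: single nominal 8.5 µM compound dose, 0.8% DMSO final / Timing: 1 h enzyme–compound preincubation and 2 h substrate reaction, both 25 °C / Detection: p-Nitroaniline absorbance at 405 nm, read at 0 and 120 min / Replication: singlicate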
Active calls of the source: *; u = inconclusive; x = no result given. The list is not random: actives were taken first. Their share in the collection is about 2.6%.

SMILES	PolyA inhibitor	AHR activator	proCasp3 act	procasp7 counter
COc1ccc2oc(-c3ccc(NC(=O)c4ccc(N5CCOCC5)c([N+](=O)[O-])c4)cc3)nc2c1	-15	-1	-6	0
O=C(Nc1ccc(Cl)cn1)Nc1ccccc1F	-11	39	1	-4
O=C(NCC1CCCO1)c1cccc(NS(=O)(=O)c2ccccc2)c1 (stereo not given)	24	0	5	10
COc1ccc(CCNC(=O)CCn2c(=O)c3cccn3c3ccc(F)cc32)c(OC)c1OC	1	2	5	5
C/C(=N\Nc1ccc(Cl)cc1)c1ccncc1	-15	68*	-9	0
CCCCCCc1cc2cc(C(N)=O)c(=N)oc2cc1O	-11	9	1	2
CCSc1nncn1/N=C/c1ccc(OC)c(OC)c1	1	48*	-6	9
COc1ccccc1NC(=O)CC1Nc2ccccc2NC1=O (stereo not given)	6	56*	-7	-4
Cc1ccc(C)c(NC(=O)C2CCCN(S(=O)(=O)c3c(C)nn(C)c3C)C2)c1 (stereo not given)	10	1	10	-15
Cc1ccc(Nc2nc(-c3sc(C)nc3C)cs2)cc1	-9	62*	-5	3
O=C(Nc1nc2c(ccc3ccccc32)s1)c1ccco1	-20	66*	7	-9
CCc1ccc(C(=O)NNC(=O)c2ccc(OCC(=O)N3CCOCC3)c(OC)c2)cc1	x	0	14	-4
CC(=O)c1cccc(NS(=O)(=O)c2ccc3c(c2)N(C(C)=O)CCO3)c1	-14	2	6	7
CCn1cc(Br)c(C(=O)NN)n1	6	50*	-7	-3
O=C1C=C(NNC(=O)c2cccnc2)CC(c2ccco2)C1 (stereo not given)	10	5	3	9
O=c1cc(-c2ccccc2)[nH]c2ccc(F)cc12	-4	58*	-2	-3
C/C(=N\NC(=O)CC1N=C(Cc2ccccc2)NNC1=O)c1ccc(C)cc1 (stereo not given)	1	18	-4	9
COc1cc(OC)cc(C(=O)NC(=S)NCCc2ccccc2)c1	-20	69*	-2	-10
Oc1[nH]c(=S)sc1C=C1N=c2ccccc2=N1	-15	20	-13	-23
COc1cccc(-c2noc(-c3cccs3)n2)c1	-9	48*	7	2
COc1cc(Nc2cccc[n+]2C)cc(OC)c1OC	13	-1	3	-14
O=C(/C=C/c1cccc(F)c1)Nc1ccc(S(=O)(=O)Nc2ncccn2)cc1	-9	54*	5	13
Cc1cc(C)c(OCC(=O)OC(C)C(=O)N2CCc3ccccc32)c(C)c1 (stereo not given)	6	1	-5	-1
c1ccc(Oc2ccc(-c3ccnc4ncnn34)cc2)cc1	2	0	6	-5
Nc1c2c(nc3ccccc13)N(C1CCCCC1)CC2	-2	36	5	4
SMILES	PolyA inhibitor	AHR activator	proCasp3 act	procasp7 counter
O=C(C[C@@H]1C/C=C/CC[C@@H](Cc2ccc(F)cc2)C(=O)O[C@H](c2ccccc2)CNC1=O)NCCO	x	-1	11	4
COc1ccc(-c2nn(-c3ccccc3)cc2/C=N/NC(=S)NC(C)C)cc1OC	-6	55*	-4	0
O=Cc1c(-c2ccccc2)nc2ccccn12	-35	89*	6	7
c1ccc(-c2noc(-c3cccc4ccccc34)n2)cc1	-10	51*	4	11
COc1ccc(-c2csc(NC(C)c3nc4cc(Cl)c(Cl)cc4n3CCOCCO)n2)cc1 (stereo not given)	10	12	-5	0
CCOc1ncccc1C(=O)NNC(=O)c1cccc(S(=O)(=O)N2CCOCC2)c1	x	7	15	2
CC(=O)c1cc2c(cc1NC(=O)c1ccc(Cl)cc1)OCCO2	-20	17	0	0
CC(=O)C1=C(C)NC(SCC(=O)c2ccc(F)cc2)=C(C#N)C1c1ccco1 (stereo not given)	0	64*	3	1
COc1ccc2ccccc2c1/C=N\NC(=O)c1cccnc1	11	35	-10	5
Cc1ccc(NC(=O)Nc2ncccc2C)cc1	-21	57*	-3	5
CCCCCOc1ccc(Br)cc1/C(C)=N/NC1=NCCN1	7	62*	6	11
O=C(Nc1c(O)c2ccccc2[nH]c1=O)c1ccco1	37	78*	1	-23
CC(C)C/C=C1\CCc2c([nH]c3ccccc23)C1=O	-20	64*	0	7
N#C/C(=C(\O)Cc1ccccc1)c1nc2ccccc2[nH]1	36	50*	3	3
Cc1ccc(/C=N\NC(=O)c2csnn2)cc1	-9	49*	-3	-4
COCC(=O)NCCNc1nc2ccc(C)cc2cc1C	33	27	3	12
Cn1c(=O)c2c(SCc3cccnc3)nc(C3CC3)nc2n(C)c1=O	19	75*	7	-5
CCOc1ccc(N=Nc2c(C)[nH]n(-c3ccccc3)c2=O)cc1	-13	50*	0	-5
O=C(CCc1ccccc1)Nc1ccc(S(=O)(=O)NC2=NCCCCC2)cc1	x	1	5	7
CCCn1c(N/N=C(C)\C=C\c2ccccc2)nc2c1c(=O)[nH]c(=O)n2C	-8	11	-3	4
COc1cc(C2NC(=O)N(C)C(C)=C2C(=O)OCc2ccccc2)cc(Br)c1O (stereo not given)	1	0	2	-2
CCn1cnc2sc(C(=O)Nc3ccccc3OC)c(C)c2c1=O	-18	68*	-5	4
COc1nc(-c2ccccc2)ccc1-c1noc(-c2cccs2)n1	-4	52*	3	0
COC(=O)/C(=C/Nc1cccc2ccccc12)[N+](=O)[O-]	-6	62*	-11	-11
O=C(NCCCc1ccccc1)[C@@H]1Cc2ccccc2CN1	13	2	3	4
SMILES	PolyA inhibitor	AHR activator	proCasp3 act	procasp7 counter
Cc1ccccc1C(=O)Nc1ccc2c(c1)C(=O)NC2=O	29	10	1	0
CCOC(=O)N1CCC(NC(=O)C2CCN(C(=O)c3cc4sccc4n3CC)CC2)CC1	2	0	0	-2
C=CCNc1nc(-c2sc(NC(=O)CC)nc2C)cs1	9	70*	1	-4
Nc1nn(S(=O)(=O)c2cccc3nsnc23)cc1-c1ccc(Br)cc1	17	28	-2	5
CN(Cc1ccccc1)c1nc(N)c([N+](=O)[O-])c(Nc2cccc(F)c2)n1	14	48*	-1	-9
CC1=C(C(N)=O)C(c2cccs2)n2nc(-c3cccc(Cl)c3)nc2N1 (stereo not given)	3	67*	-1	3
COc1c2ccoc2c(OC)c2oc(=O)ccc12	17	4	17	-3
CCOC(=O)N1CCN(c2ncnc3c2[nH]c2ccc(OC)cc23)CC1	9	23	1	-3
Cc1[nH]c2ccccc2c1C(=O)CSc1ccccn1	10	53*	-1	2
CCOC(=O)c1c(C)[nH]c(C)c1C(=O)CSc1nc2ccccc2[nH]1	-3	59*	13	3
O=c1[nH]c2ccccc2c2cn(-c3ccccc3)nc12	-4	64*	4	3
COc1c(C)cc(S(=O)(=O)NCc2ccccn2)c(C)c1C	-10	0	4	-1

Source: PubChem
